Test results published in ChEMBL document CHEMBL4811272, “A new sulfated triterpene glycoside from the sea cucumber Colochirus quadrangularis, and evaluation of its antifungal, antitumor and immunomodulatory activities” (Bioorg Med Chem, 2021).
The source made the active and inactive calls. The rule behind the calls is not given here.

Tests used:
HL-60 = test: Cytotoxicity against human HL-60 cells assessed as reduction in cell viability by sulforhodamine B assay; assay type: functional, cell-based
Procedure, shortened: (§1)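 Cells were kept in RPMI-1640 with 10% FBS, 2 mM L-glutamine, 50 μM β-mercaptoethanol and penicillin/streptomycin, at 37 °C in 5% CO2. SRB assay used 100, 10, 1, 0.1 and 0.01 μM, each in triplicate. Percent inhibition was calculated against solvent control OD. IC50 came from Logit curve fitting and is the mean of three independent experiments.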

H22 = test: Antitumor activity against mouse H22 cells implanted in KM mouse assessed as tumor growth inhibition at 0.5 mg/kg, IG administered everyday for 7 days relative to control; assay type: functional; settings: H22, po, 168 h, time 7 day, read-out: TGI
Procedure, shortened: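 S-180 or H22 cells, about 2.5 × 10⁶ per mouse, injected s.c. in the right axilla of wild-type KM mice. Randomized after 24 h and dosed intragastrically for 7 days; sacrificed 24 h after the last dose. TGI = (W_C − W_T)/W_C × 100% from average tumor weight. n = 8; one-way ANOVA vs vehicle.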

[1] = target: Vascular endothelial growth factor receptor 2 (Mus musculus, UniProt P35918); test: Inhibition of VEGFR2 in mouse NIH/3T3 cells assessed as reduction of VEGF-stimulated phosphorylation; assay type: cell-based
Procedure, shortened: (§2)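 NIH/3T3 fibroblasts transfected to overexpress VEGFR-2 or PDGFR-β, starved 24 h, then given compound. Stimulation: VEGF 500 ng/mL for VEGFR-2 cells, PDGF-BB 150 ng/mL for PDGFR-β cells. Cells fixed in 4% paraformaldehyde and probed with PY-99 anti-phosphotyrosine, secondary IgG and HRP-avidin. OD 405 nm read after ABTS; IC50 from three independent experiments.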

Bel-7402 [2] = test: Cytotoxicity against human Bel-7402 cells assessed as reduction in cell viability by sulforhodamine B assay; assay type: functional, cell-based; procedure, shortened: as §1
Mus musculus = test: Immunomodulatory activity in cyclophosphamide-immunosuppressed KM mouse assessed as increase in carbon particle clearance index in at 50 to 500 mg/kg, IG once daily measured after 14 days; assay type: functional, organism-based; settings: dose 50-500 mg/kg, time 14.0 day
Procedure, shortened: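 KM mice dosed intragastrically once daily for 14 days at 5, 50 or 500 mg/kg; vehicle 0.5% CMC-Na. CTX 50 mg/kg i.p. on days 7, 9 and 11. 1 h after the last dose, 25% Indian ink given i.v. at 0.1 mL/10 g. Blood (20 µL) taken at 2 and 10 min, lysed in 2 mL water, OD 680 nm read. K and α calculated with body, liver and spleen weights. n = 8.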

MCF7 = test: Cytotoxicity against human MCF7 cells assessed as reduction in cell viability by sulforhodamine B assay; assay type: functional, cell-based; procedure, shortened: as §1
HCT-116 [3] = test: Induction of apoptosis in human HCT-116 cells assessed as apoptotic nuclei cells measured upto 2 times of IC50 concentration for 24 hrs by Hoechst staining method; assay type: functional, cell-based
Procedure, shortened: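 HCT-116 cells treated with vehicle or three compound concentrations, then stained with Hoechst 33258. Nuclei examined by inverted fluorescence microscopy at ×400 in five random fields. Apoptotic cells expressed as % of cells counted. n = 3; ANOVA vs vehicle.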

HCT-116 [4] = test: Induction of apoptosis in human HCT-116 cells assessed as decrease in viable cells measured upto 2 times of IC50 concentration by annexin V staining based flow cytometry analysis; assay type: functional, cell-based
Procedure, shortened: (§3)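 HCT-116 cells treated with vehicle or three compound concentrations, collected, and stained with Annexin V-FITC and propidium iodide in the dark at 4 °C. Flow cytometry quadrants: Q4 live, Q3 early apoptotic, Q2 late apoptotic, Q1 necrotic. n = 3; ANOVA vs vehicle.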

[5] = target: Platelet-derived growth factor receptor beta (Mus musculus, UniProt P05622); test: Inhibition of PDGFRbeta in mouse NIH/3T3 cells assessed as reduction of PDGF-BB-stimulated phosphorylation; assay type: cell-based; procedure, shortened: as §2
HMEC-1 [6] = test: Antimigratory activity against human HMEC-1 cells assessed as inhibition of cell migration by transwell assay; assay type: functional, cell-based
Procedure, shortened: (§4)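 HMEC-1 endothelial cells seeded and exposed to compound. Proliferation read by SRB and migration by Transwell. IC50 calculated from three independent experiments.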

HMEC-1 [7] = test: Antiproliferative activity against human HMEC-1 cells assessed as inhibition of proliferation by SRB method; assay type: functional, cell-based; procedure, shortened: as §4
Bel-7402 [8] = test: Antitumor activity against human Bel-7402 cells implanted in BALB/c-nu mouse assessed as T/C ratio at 50 mg/kg, IG administered everyday for 7 days relative to control; assay type: functional; settings: time 7 day
[9] = Cytotoxicity against human HO-8910 cells assessed as reduction in cell viability by sulforhodamine B assay; assay type: functional, cell-based; procedure, shortened: as §1
HCT-116 [10] = test: Induction of apoptosis in human HCT-116 cells assessed as increase in late apoptotic cells measured upto 2 times of IC50 concentration by annexin V staining based flow cytometry analysis; assay type: functional, cell-based; procedure, shortened: as §3

Platelet-derived growth factor receptor beta, sequence (P05622 whole entry): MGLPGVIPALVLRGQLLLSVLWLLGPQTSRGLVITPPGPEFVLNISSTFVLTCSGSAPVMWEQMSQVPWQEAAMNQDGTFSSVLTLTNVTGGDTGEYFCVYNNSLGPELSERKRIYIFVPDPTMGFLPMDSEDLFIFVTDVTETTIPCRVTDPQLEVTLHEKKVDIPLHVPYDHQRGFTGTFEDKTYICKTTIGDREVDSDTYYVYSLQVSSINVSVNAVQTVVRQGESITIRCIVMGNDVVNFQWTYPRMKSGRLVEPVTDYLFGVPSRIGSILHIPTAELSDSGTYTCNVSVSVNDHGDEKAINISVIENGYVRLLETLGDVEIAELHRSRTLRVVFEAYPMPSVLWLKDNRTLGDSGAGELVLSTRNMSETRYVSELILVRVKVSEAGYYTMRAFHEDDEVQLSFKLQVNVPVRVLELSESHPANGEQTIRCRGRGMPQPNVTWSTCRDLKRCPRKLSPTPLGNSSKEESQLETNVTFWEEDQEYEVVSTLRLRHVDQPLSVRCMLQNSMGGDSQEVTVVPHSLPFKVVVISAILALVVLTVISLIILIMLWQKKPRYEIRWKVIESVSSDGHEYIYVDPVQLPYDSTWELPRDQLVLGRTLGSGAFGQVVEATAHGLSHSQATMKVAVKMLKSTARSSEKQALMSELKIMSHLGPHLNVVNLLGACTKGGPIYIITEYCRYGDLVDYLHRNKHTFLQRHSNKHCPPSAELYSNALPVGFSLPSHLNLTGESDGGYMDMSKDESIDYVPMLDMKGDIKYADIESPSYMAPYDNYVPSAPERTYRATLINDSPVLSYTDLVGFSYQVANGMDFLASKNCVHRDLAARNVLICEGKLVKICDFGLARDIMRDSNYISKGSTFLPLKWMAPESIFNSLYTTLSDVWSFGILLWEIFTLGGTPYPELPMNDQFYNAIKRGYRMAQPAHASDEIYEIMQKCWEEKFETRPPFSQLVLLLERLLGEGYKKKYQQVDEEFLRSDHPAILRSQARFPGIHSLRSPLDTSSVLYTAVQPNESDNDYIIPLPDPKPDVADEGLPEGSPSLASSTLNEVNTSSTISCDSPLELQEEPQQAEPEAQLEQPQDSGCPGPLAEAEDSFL
Vascular endothelial growth factor receptor 2, sequence (P35918 whole entry): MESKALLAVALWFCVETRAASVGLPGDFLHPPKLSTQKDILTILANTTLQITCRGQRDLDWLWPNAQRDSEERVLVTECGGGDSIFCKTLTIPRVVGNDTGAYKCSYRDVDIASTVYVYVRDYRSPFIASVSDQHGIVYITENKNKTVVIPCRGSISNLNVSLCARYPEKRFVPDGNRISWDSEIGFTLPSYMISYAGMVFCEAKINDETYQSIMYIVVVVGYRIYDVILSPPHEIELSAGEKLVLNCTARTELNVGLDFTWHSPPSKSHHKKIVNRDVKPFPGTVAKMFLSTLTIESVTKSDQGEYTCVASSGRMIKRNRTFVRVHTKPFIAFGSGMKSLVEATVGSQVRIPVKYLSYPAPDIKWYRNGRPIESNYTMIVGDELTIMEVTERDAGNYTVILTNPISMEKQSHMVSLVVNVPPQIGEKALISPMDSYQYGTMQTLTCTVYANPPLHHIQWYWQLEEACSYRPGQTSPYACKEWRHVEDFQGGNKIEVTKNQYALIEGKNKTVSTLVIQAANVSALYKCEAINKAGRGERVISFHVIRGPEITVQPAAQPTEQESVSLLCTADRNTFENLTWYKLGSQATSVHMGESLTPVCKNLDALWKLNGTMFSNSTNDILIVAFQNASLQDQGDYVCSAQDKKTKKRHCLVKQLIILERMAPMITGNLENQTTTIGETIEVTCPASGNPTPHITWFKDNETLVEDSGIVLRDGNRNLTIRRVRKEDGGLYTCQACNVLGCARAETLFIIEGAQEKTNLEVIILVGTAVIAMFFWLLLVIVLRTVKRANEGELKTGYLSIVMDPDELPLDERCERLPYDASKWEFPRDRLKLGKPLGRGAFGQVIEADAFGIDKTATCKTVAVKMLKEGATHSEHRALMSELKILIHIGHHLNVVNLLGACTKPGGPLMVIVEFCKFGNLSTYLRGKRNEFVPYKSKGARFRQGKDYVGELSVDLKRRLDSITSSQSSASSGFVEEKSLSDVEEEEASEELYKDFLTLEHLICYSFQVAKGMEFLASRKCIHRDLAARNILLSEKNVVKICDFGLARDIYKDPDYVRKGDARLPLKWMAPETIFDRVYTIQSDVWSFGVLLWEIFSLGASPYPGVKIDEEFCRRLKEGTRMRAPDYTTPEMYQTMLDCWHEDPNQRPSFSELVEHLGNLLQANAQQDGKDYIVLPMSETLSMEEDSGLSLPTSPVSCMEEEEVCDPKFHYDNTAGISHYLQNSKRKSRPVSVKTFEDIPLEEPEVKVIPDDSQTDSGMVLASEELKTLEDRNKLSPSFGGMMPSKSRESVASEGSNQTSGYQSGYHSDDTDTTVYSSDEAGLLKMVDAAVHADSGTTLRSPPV

C=C(C)CCC[C@]1(C)OC(=O)[C@]23CC[C@@H]4C(=CCC5C(C)(C)[C@@H](O[C@@H]6OC[C@@H](OS(=O)(=O)[O-])[C@H](O)[C@H]6O[C@@H]6O[C@H](C)[C@@H](O[C@@H]7OC[C@@H](O)[C@H](O[C@@H]8O[C@H](CO)[C@@H](O)[C@H](OC)[C@H]8O)[C@H]7O)[C@H](O)[C@H]6O)CC[C@@]54C)[C@]2(C)C[C@H](OC(C)=O)[C@@H]31.[Na+] (some centres undefined)
IC50 (HL-60): 0.6 µM | inhibition in vivo at 0.5 mg/kg (H22): 22.1% | IC50 [1]: 2.2 µM | IC50 (Bel-7402 [2]): 1.45 µM | Activity (Mus musculus): Active | IC50 (MCF7): 2.03 µM | Activity (HCT-116 [3]): Active | Activity (HCT-116 [4]): inactive | IC50 [5]: 4.8 µM | IC50 (HMEC-1 [6]): 0.05 µM | IC50 (HMEC-1 [7]): 1.6 µM | T/C (Bel-7402 [8]): 42.2% | IC50 [9]: 1.94 µM | Activity (HCT-116 [10]): Active
